Laboratory results published in ChEMBL document CHEMBL1134363 (J Med Chem, 2001).

Experiments:
[1] = molecular target: T1, Adrenergic receptor alpha-2 (Rattus norvegicus, UniProt P22086+P19328+P22909); assay: In vitro binding affinity against alpha-2 adrenergic receptor of rat in presence of [3H]-RX 821002 radioligand; type: protein assay
T1 sequence (P22086 whole entry): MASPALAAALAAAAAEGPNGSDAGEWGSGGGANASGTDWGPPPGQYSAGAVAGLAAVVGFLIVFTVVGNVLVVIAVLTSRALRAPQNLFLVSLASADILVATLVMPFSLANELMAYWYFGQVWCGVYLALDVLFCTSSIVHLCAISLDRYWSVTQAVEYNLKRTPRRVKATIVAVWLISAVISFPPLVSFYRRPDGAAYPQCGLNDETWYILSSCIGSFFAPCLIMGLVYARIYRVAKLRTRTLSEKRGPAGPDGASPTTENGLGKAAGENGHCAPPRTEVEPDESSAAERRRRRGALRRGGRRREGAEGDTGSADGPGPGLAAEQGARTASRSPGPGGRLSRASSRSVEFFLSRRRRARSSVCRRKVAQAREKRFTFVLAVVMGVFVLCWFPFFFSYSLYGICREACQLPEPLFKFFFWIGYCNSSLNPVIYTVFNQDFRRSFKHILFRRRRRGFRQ
T1 sequence (P19328 whole entry): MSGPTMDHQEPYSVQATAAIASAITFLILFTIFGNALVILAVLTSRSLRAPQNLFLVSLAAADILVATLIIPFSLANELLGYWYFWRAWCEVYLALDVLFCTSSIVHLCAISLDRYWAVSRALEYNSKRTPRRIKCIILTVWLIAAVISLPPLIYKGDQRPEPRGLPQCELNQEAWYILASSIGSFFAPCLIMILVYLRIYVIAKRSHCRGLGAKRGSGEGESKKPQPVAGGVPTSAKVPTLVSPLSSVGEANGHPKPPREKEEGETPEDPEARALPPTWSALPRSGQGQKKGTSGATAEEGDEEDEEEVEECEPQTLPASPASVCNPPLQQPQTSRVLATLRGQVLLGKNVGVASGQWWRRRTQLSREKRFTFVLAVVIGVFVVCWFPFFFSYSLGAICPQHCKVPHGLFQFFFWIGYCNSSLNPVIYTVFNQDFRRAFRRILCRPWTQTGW
T1 sequence (P22909 whole entry): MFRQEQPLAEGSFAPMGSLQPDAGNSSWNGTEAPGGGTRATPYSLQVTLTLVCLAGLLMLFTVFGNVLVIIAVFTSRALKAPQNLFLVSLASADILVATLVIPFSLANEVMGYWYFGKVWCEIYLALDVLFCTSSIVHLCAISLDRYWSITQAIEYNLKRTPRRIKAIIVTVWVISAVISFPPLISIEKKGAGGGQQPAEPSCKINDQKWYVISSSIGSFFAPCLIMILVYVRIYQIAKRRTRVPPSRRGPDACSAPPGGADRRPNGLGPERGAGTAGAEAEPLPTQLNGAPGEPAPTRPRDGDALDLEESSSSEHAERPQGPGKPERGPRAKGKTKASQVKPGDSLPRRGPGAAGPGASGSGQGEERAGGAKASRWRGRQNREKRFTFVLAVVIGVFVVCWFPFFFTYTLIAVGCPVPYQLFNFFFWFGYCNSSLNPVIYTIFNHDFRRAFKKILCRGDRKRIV

[2] = molecular target: T2, Adrenergic receptor alpha-1 (Rattus norvegicus, UniProt P15823+P23944+P43140); assay: In vitro binding affinity against alpha-1 adrenergic receptor of rat in presence of [3H]-prazosin radioligand; type: protein assay
T2 sequence (P15823 whole entry): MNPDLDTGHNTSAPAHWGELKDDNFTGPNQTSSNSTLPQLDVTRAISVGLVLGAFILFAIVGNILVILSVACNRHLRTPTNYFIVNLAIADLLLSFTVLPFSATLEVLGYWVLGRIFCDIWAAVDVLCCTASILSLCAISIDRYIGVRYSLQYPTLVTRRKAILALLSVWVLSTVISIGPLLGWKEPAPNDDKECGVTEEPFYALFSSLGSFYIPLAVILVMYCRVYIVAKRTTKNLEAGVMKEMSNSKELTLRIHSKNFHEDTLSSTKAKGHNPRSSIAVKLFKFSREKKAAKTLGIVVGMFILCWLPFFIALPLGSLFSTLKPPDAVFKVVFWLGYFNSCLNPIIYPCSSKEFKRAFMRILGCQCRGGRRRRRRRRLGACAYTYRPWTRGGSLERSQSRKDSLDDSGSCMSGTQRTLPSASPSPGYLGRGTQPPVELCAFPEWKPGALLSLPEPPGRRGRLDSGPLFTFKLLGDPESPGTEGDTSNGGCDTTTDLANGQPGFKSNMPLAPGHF
T2 sequence (P23944 whole entry): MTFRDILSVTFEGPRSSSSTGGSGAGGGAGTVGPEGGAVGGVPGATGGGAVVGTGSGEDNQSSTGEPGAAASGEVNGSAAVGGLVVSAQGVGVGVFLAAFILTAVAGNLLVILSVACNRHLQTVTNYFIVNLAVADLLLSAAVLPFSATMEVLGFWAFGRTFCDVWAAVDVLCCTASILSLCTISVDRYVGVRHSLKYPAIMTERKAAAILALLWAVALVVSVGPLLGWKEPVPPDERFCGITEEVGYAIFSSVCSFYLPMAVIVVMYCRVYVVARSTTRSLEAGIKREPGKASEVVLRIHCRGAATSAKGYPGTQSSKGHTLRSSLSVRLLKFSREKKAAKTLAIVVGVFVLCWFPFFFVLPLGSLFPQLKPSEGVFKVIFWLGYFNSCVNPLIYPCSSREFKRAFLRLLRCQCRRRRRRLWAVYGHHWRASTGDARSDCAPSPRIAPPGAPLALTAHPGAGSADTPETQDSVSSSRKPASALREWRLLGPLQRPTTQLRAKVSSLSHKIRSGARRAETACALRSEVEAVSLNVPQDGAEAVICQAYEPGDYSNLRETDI
T2 sequence (P43140 whole entry): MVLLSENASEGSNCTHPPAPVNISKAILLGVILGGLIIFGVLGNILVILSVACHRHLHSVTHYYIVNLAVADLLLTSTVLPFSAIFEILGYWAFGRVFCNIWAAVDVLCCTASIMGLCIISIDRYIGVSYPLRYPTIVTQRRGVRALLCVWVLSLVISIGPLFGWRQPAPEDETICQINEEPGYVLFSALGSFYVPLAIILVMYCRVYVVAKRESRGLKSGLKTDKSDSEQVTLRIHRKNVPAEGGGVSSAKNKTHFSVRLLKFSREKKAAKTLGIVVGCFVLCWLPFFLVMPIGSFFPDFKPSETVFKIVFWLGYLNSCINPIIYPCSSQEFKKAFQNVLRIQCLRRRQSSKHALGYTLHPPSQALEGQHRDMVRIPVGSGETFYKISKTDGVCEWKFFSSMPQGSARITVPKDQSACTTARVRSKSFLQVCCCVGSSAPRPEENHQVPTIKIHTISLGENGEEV

[3] = molecular target: T3, Alpha-2A adrenergic receptor (Homo sapiens) (UniProt P08913); assay: Antagonistic activity as [35S]GTP gamma-S binding at alpha-2a adrenergic receptor expressed in CHO cells; type: functional, cell-based
T3 sequence (whole entry): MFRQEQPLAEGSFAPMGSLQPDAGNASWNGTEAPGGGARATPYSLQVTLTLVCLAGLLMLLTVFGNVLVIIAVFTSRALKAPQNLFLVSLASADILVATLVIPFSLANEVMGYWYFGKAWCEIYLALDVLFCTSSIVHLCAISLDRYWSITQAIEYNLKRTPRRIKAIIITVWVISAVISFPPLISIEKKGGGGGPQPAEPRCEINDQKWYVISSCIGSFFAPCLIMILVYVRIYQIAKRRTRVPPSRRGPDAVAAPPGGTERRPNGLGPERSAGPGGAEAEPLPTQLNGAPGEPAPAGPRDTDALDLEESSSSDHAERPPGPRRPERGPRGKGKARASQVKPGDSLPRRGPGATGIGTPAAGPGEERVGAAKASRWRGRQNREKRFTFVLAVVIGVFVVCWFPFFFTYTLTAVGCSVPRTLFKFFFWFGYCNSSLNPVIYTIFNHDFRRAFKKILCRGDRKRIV
Summary of the method: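 Membranes (40 μg/mL) from CHO cells stably expressing human α2A receptor, preincubated 30 min at room temperature with drug in 20 mM HEPES pH 7.4, 100 mM NaCl, 3 μM GDP, 3 mM MgCl2; 0.2 nM [35S]GTPγS added, 60 min room temperature, NA 10 μM as agonist. Nonspecific: 10 μM GTPγS. Filtration, scintillation counting; pKB from IC50 corrected for agonist concentration/EC50.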

[4] = molecular target: T4, Alpha-2A adrenergic receptor (Homo sapiens, UniProt P08913); assay: Binding affinity for human alpha-2 adrenergic receptor expressed in CHO cell; type: cell-based
T4 sequence (P08913 whole entry): T3 sequence (whole entry)

[5] = molecular target: Norepinephrine transporter (Rattus norvegicus, UniProt Q9WTR4); assay: In vitro binding affinity was determined against NA (noradrenaline) reuptake site of rat in presence of [3H]nisoxetine radioligand
Sequence of Norepinephrine transporter (Q9WTR4 whole entry): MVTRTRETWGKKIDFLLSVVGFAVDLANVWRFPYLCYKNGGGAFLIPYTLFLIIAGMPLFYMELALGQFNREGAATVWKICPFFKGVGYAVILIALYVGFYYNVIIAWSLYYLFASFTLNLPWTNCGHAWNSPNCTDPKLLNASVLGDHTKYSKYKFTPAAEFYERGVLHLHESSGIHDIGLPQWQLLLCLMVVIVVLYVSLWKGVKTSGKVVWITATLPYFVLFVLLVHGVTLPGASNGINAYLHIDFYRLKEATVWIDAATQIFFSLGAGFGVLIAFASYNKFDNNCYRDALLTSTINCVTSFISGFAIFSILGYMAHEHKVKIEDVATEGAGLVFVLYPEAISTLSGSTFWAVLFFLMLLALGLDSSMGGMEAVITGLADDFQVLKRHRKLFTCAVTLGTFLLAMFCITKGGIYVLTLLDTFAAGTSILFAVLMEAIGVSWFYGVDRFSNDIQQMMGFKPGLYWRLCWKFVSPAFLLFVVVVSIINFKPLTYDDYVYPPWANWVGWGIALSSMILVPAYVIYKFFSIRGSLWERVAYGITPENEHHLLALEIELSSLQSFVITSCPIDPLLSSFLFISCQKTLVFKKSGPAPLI

[6] = molecular target: Sodium-dependent serotonin transporter (Rattus norvegicus, UniProt P31652); assay: In vitro binding affinity was determined against serotonin reuptake site of rat in presence of [3H]paroxetine radioligand
Sequence of Sodium-dependent serotonin transporter (P31652 whole entry): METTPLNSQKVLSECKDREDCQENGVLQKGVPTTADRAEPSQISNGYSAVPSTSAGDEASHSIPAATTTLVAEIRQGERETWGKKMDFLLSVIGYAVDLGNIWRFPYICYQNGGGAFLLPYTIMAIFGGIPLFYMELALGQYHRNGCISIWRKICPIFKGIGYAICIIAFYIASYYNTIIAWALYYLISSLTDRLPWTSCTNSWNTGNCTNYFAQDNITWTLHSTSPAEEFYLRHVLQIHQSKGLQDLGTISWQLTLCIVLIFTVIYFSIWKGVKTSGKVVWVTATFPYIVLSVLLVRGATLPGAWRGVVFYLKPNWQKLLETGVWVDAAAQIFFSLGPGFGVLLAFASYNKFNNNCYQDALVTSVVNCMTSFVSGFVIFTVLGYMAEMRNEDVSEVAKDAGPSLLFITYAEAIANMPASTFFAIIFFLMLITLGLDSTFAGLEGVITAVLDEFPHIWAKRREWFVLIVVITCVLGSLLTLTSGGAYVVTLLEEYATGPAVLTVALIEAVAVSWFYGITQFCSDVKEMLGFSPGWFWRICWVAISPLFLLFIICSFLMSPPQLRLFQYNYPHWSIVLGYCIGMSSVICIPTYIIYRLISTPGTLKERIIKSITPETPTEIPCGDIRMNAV

Log Ki [1]	Log Ki [2]	pKB [3]	Ki [4]	Ki [5]	Ki [6]	Structure (SMILES)
-7	-6.4	6.6	100 nM	50.1 nM	39.8 nM	C1=NCC(CC2=Cc3ccccc3CC2)N1 (configuration not stated)
-7.9	-5.6	6.9	20 nM	63.1 nM	1000 nM	C1=NCC(Cc2cc3ccccc3o2)N1 (configuration not stated)
